Data as given in ChEMBL document CHEMBL4049410, “Novel benzimidazolyl tetrahydroprotoberberines: Design, synthesis, antimicrobial evaluation and multi-targeting exploration” (2017).
Converted amounts (≈) assume the structure as drawn.

Columns and labels:
Saccharomyces cerevisiae = experiment: Antifungal activity against Saccharomyces cerevisiae after 24 hrs by two-fold serial dilution assay; assay type: functional
Method in brief: (§1)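 Twofold serial broth dilution following NCCLS guidance, with Chloromycin, Norfloxacin and Fluconazole as positive controls. MIC in μM is the lowest concentration giving complete inhibition of visible bacterial or fungal growth.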

Aspergillus flavus = experiment: Antifungal activity against Aspergillus flavus after 24 hrs by two-fold serial dilution assay; assay type: functional; method in brief: as §1
Cyberlindnera jadinii = experiment: Antifungal activity against Candida utilis after 24 hrs by two-fold serial dilution assay; assay type: functional; method in brief: as §1
Pichia norvegensis = experiment: Antifungal activity against Candida mycoderma after 24 hrs by two-fold serial dilution assay; assay type: functional; method in brief: as §1
Shigella dysenteriae = experiment: Antibacterial activity against Shigella dysenteriae after 24 hrs by two-fold serial dilution assay; assay type: functional
Pseudomonas aeruginosa = experiment: Antibacterial activity against Pseudomonas aeruginosa after 24 hrs by two-fold serial dilution assay; assay type: functional; method in brief: as §1
Staphylococcus aureus [1] = experiment: Antibacterial activity against Staphylococcus aureus ATCC 25923 after 24 hrs by two-fold serial dilution assay; assay type: functional; method in brief: as §1
Escherichia coli [2] = experiment: Antibacterial activity against Escherichia coli JM109 after 24 hrs by two-fold serial dilution assay; assay type: functional; method in brief: as §1
Staphylococcus aureus [3] = experiment: Antibacterial activity against methicillin-resistant Staphylococcus aureus N315 after 24 hrs by two-fold serial dilution assay; assay type: functional; conditions: Staphylococcus aureus, N315, 24 h; read-out: MIC
Salmonella typhi = experiment: Antibacterial activity against Bacillus typhi after 24 hrs by two-fold serial dilution assay; assay type: functional, Salmonella enterica subsp. enterica serovar Typhi; conditions: Salmonella enterica, 24 h; read-out: MIC
Micrococcus luteus = experiment: Antibacterial activity against Micrococcus luteus ATCC 4698 after 24 hrs by two-fold serial dilution assay; assay type: functional, NCTC 2665; method in brief: as §1
Bacillus subtilis = experiment: Antibacterial activity against Bacillus subtilis after 24 hrs by two-fold serial dilution assay; assay type: functional; method in brief: as §1
Escherichia coli [4] = experiment: Antibacterial activity against Escherichia coli DH52 after 24 hrs by two-fold serial dilution assay; assay type: functional; method in brief: as §1
Candida albicans = experiment: Antifungal activity against Candida albicans ATCC 76615 after 24 hrs by two-fold serial dilution assay; assay type: functional; method in brief: as §1
Proteus vulgaris = experiment: Antibacterial activity against Bacillus proteus ATCC 13315 after 24 hrs by two-fold serial dilution assay; assay type: functional; method in brief: as §1
[5] = Saccharomyces cerevisiae, 24 h, read-out: MIC
[6] = Aspergillus flavus, 24 h, read-out: MIC
[7] = Williopsis jadinii, 24 h, read-out: MIC
[8] = Pichia norvegensis, 24 h, read-out: MIC
[9] = Shigella dysenteriae, 24 h, read-out: MIC
[10] = Pseudomonas aeruginosa, 24 h, read-out: MIC
[11] = Staphylococcus aureus, ATCC 25923, 24 h, read-out: MIC
[12] = Escherichia coli, JM109, 24 h, read-out: MIC
[13] = Micrococcus luteus, NCTC 2665, 24 h, read-out: MIC
[14] = Bacillus subtilis, 24 h, read-out: MIC
[15] = Escherichia coli, DH52, 24 h, read-out: MIC
[16] = Candida albicans, ATCC 76615, 24 h, read-out: MIC
[17] = Proteus vulgaris, ATCC 13315, 24 h, read-out: MIC

SMILES | MIC (Saccharomyces cerevisiae; [5]) | MIC (Aspergillus flavus; [6]) | MIC (Cyberlindnera jadinii; [7]) | MIC (Pichia norvegensis; [8]) | MIC (Shigella dysenteriae; [9]) | MIC (Pseudomonas aeruginosa; [10]) | MIC (Staphylococcus aureus [1]; [11]) | MIC (Escherichia coli [2]; [12]) | MIC (Staphylococcus aureus [3]) | MIC (Salmonella typhi) | MIC (Micrococcus luteus; [13]) | MIC (Bacillus subtilis; [14]) | MIC (Escherichia coli [4]; [15]) | MIC (Candida albicans; [16]) | MIC (Proteus vulgaris; [17]) | MIC (Pseudomonas aeruginosa) | MIC (Escherichia coli [2]) | MIC (Micrococcus luteus) | MIC (Aspergillus flavus) | MIC (Bacillus subtilis) | other results
OC(Cn1cncn1)(Cn1cncn1)c1ccc(F)cc1F [FLUCONAZOLE] | 52.2 µM (≈ 16 µg/mL) | 836 µM (≈ 256 µg/mL) | 10.9 µM (≈ 3.34 µg/mL) | 26.1 µM (≈ 7.99 µg/mL) | – | – | – | – | – | – | – | – | – | – | – | – | – | – | – | – | –
COc1ccc2cc3[n+](cc2c1OC)CCc1cc2c(cc1-3)OCO2 [BERBERINE] | 287 µM | 1150 µM | 574 µM | 287 µM | 1150 µM | 574 µM | 1380 µM | 1380 µM | 230 µM | 459 µM | 1380 µM | 1150 µM | 1150 µM | 918 µM | 688 µM | – | – | – | – | – | –
COc1cc(-c2nc3ccccc3n2Cc2ccccc2Cl)c2c(c1O)CN1CCc3cc4c(cc3C1C2)OCO4 (stereo unspecified) | 23.6 µM (≈ 13.4 µg/mL) | 11.8 µM (≈ 6.68 µg/mL) | 18.9 µM (≈ 10.7 µg/mL) | 47.1 µM (≈ 26.7 µg/mL) | 28.3 µM (≈ 16 µg/mL) | 23.6 µM (≈ 13.4 µg/mL) | 9.4 µM (≈ 5.32 µg/mL) | 4.7 µM (≈ 2.66 µg/mL) | 23.6 µM (≈ 13.4 µg/mL) | 37.7 µM (≈ 21.3 µg/mL) | 23.6 µM (≈ 13.4 µg/mL) | 188 µM (≈ 107 µg/mL) | 23.6 µM (≈ 13.4 µg/mL) | 56.5 µM (≈ 32 µg/mL) | 47.1 µM (≈ 26.7 µg/mL) | – | – | – | – | – | –
COc1cc(-c2nc3ccccc3n2Cc2ccc(F)cc2)c2c(c1O)CN1CCc3cc4c(cc3C1C2)OCO4.Cl (stereo unspecified) | – | – | – | – | – | – | – | – | – | – | – | – | – | – | – | 182 µM | 182 µM | 182 µM | 182 µM | 182 µM | MIC (Shigella dysenteriae): 145.6 µM; MIC (Staphylococcus aureus [1]): 109.2 µM; MIC (Saccharomyces cerevisiae): 36.4 µM; MIC (Cyberlindnera jadinii): 182 µM; MIC (Escherichia coli [4]): 182 µM; MIC (Pichia norvegensis): 218.4 µM; MIC (Candida albicans): 182 µM; MIC (Proteus vulgaris): 182 µM
COc1cc(-c2nc3ccccc3n2Cc2cccc(F)c2)c2c(c1O)CN1CCc3cc4c(cc3C1C2)OCO4.Cl (stereo unspecified) | – | – | – | – | – | – | – | – | – | – | – | – | – | – | – | 212.4 µM | 70.8 µM | 70.8 µM | 88.5 µM | 88.5 µM | MIC (Staphylococcus aureus [1]): 70.8 µM; MIC (Saccharomyces cerevisiae): 35.4 µM; MIC (Cyberlindnera jadinii): 106.2 µM; MIC (Escherichia coli [4]): 141.6 µM; MIC (Pichia norvegensis): 70.8 µM; MIC (Candida albicans): 70.8 µM; MIC (Proteus vulgaris): 88.5 µM
CCCCCCCCn1c(-c2cc(OC)c(O)c3c2CC2c4cc5c(cc4CCN2C3)OCO5)nc2ccccc21 (stereo unspecified) | 96.3 µM (≈ 53.3 µg/mL) | 28.9 µM (≈ 16 µg/mL) | 24.1 µM (≈ 13.3 µg/mL) | 4.8 µM (≈ 2.66 µg/mL) | 77.1 µM (≈ 42.7 µg/mL) | 38.5 µM (≈ 21.3 µg/mL) | 14.4 µM (≈ 7.97 µg/mL) | 116 µM (≈ 64 µg/mL) | 231 µM (≈ 128 µg/mL) | 24.1 µM (≈ 13.3 µg/mL) | 48.2 µM (≈ 26.7 µg/mL) | 57.8 µM (≈ 32 µg/mL) | 24.1 µM (≈ 13.3 µg/mL) | 28.9 µM (≈ 16 µg/mL) | 9.6 µM (≈ 5.32 µg/mL) | – | – | – | – | – | –
CCCCCCCCCCCCn1c(-c2cc(OC)c(O)c3c2CC2c4cc5c(cc4CCN2C3)OCO5)nc2ccccc21 (stereo unspecified) | 70 µM (≈ 42.7 µg/mL) | 43.8 µM (≈ 26.7 µg/mL) | 17.5 µM (≈ 10.7 µg/mL) | 3.3 µM (≈ 2.01 µg/mL) | 175 µM (≈ 107 µg/mL) | 17.5 µM (≈ 10.7 µg/mL) | 26.2 µM (≈ 16 µg/mL) | 26.2 µM (≈ 16 µg/mL) | 175 µM (≈ 107 µg/mL) | 8.7 µM (≈ 5.31 µg/mL) | 105 µM (≈ 64 µg/mL) | 35 µM (≈ 21.3 µg/mL) | 87.5 µM (≈ 53.4 µg/mL) | 5.5 µM (≈ 3.35 µg/mL) | 5.5 µM (≈ 3.35 µg/mL) | – | – | – | – | – | –
COc1ccc2c(c1O)CN1CCc3cc4c(cc3C1C2)OCO4 (stereo unspecified) | 1570 µM (≈ 512 µg/mL) | 656 µM (≈ 213 µg/mL) | 1050 µM (≈ 341 µg/mL) | 164 µM (≈ 53.3 µg/mL) | 1570 µM (≈ 512 µg/mL) | 787 µM (≈ 256 µg/mL) | 787 µM (≈ 256 µg/mL) | 656 µM (≈ 213 µg/mL) | 1310 µM (≈ 427 µg/mL) | 787 µM (≈ 256 µg/mL) | 1570 µM (≈ 512 µg/mL) | 1570 µM (≈ 512 µg/mL) | 1570 µM (≈ 512 µg/mL) | 524 µM (≈ 171 µg/mL) | 1310 µM (≈ 427 µg/mL) | – | – | – | – | – | –
COc1cc(-c2nc3ccccc3n2Cc2ccc(F)cc2)c2c(c1O)CN1CCc3cc4c(cc3C1C2)OCO4 (stereo unspecified) | 20.1 µM (≈ 11 µg/mL) | – | – | – | – | – | 60.2 µM (≈ 33.1 µg/mL) | – | – | – | – | – | 100 µM (≈ 55.1 µg/mL) | – | – | 25.1 µM (≈ 13.8 µg/mL) | 25.1 µM (≈ 13.8 µg/mL) | 40.1 µM (≈ 22 µg/mL) | 50.2 µM (≈ 27.6 µg/mL) | 20.1 µM (≈ 11 µg/mL) | MIC (Cyberlindnera jadinii): 60.2 µM (≈ 33.1 µg/mL); MIC (Pichia norvegensis): 25.1 µM (≈ 13.8 µg/mL); MIC (Candida albicans): 25.1 µM (≈ 13.8 µg/mL); MIC (Proteus vulgaris): 25.1 µM (≈ 13.8 µg/mL)
COc1ccc(Cn2c(-c3cc(OC)c(O)c4c3CC3c5cc6c(cc5CCN3C4)OCO6)nc3ccccc32)cc1 (stereo unspecified) | 38 µM (≈ 21.3 µg/mL) | 23.8 µM (≈ 13.4 µg/mL) | 57 µM (≈ 32 µg/mL) | 57 µM (≈ 32 µg/mL) | 57 µM (≈ 32 µg/mL) | 38 µM (≈ 21.3 µg/mL) | 47.5 µM (≈ 26.7 µg/mL) | 38 µM (≈ 21.3 µg/mL) | 57 µM (≈ 32 µg/mL) | 47.5 µM (≈ 26.7 µg/mL) | 57 µM (≈ 32 µg/mL) | 19 µM (≈ 10.7 µg/mL) | 95 µM (≈ 53.4 µg/mL) | 38 µM (≈ 21.3 µg/mL) | 47.5 µM (≈ 26.7 µg/mL) | – | – | – | – | – | –
